# Measured values reported in ChEMBL document CHEMBL1122415, “Folate antagonists. 20. Synthesis and antitumor and antimalarial properties of trimetrexate and related 6-[(phenylamino)methyl]-2,4-quinazolinediamines” (1983).
# “And” between values parts separate entries of the source, which are not always exact repeats. Identical values can stand only once.
# Tests used:
# [1] = species on record: Mus musculus; experiment: Daily dose required for 90% parasitaemia in trophozoite induced Plasmodium berghei in 21 mice; assay type: functional
# Summary of the method: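 Oral suppressive test in mice against a normal drug-sensitive P. berghei strain. Drug given continuously in the diet for six consecutive days, with doses as free base equivalent. SD90 is the daily dose (mg/kg) giving 90% suppression of parasitemia versus control mice, estimated graphically on semilog paper.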
# [2] = system: Mus musculus; experiment: Antimalarial effect against trophozoite-induced Plasmodium berghei in mice (Mus musculus) after subcutaneous administration dose of 640 mg/kg; assay type: functional
# [3] = system: Mus musculus; experiment: Antimalarial effect against trophozoite-induced Plasmodium berghei in mice (Mus musculus) after subcutaneous administration dose of 40 mg/kg; assay type: functional
# [4] = system: Mus musculus; experiment: Antimalarial effect against trophozoite-induced Plasmodium berghei in mice (Mus musculus) after subcutaneous administration dose of 10 mg/kg; assay type: functional
# [5] = system: Mus musculus; experiment: Antimalarial effect against trophozoite-induced Plasmodium berghei in mice (Mus musculus) after subcutaneous administration dose of 160 mg/kg; assay type: functional
# [6] = system: Mus musculus; experiment: Antimalarial effect against trophozoite-induced Plasmodium berghei in mice (Mus musculus) after subcutaneous administration dose of 320 mg/kg; assay type: functional
# [7] = system: Mus musculus; experiment: Antimalarial effect against trophozoite-induced Plasmodium berghei in mice (Mus musculus) after subcutaneous administration dose of 20 mg/kg; assay type: functional
# [8] = system: L1210; experiment: Molar concentration required to reduce the number of L1210 cells by 50% after incubation for 2 days; assay type: functional, Mus musculus; settings: read-out: ID50 (the source's name)
# Summary of the method: (§1)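 L1210 leukemia cells in tissue culture exposed to drug for 2 days. ID50 is the molar concentration that reduces L1210 cell number by 50%. Mithramycin is the reference drug.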
# [9] = system: Plasmodium berghei; experiment: Antimalarial effect against trophozoite-induced Plasmodium berghei in mice (Mus musculus) at 20 mg/kg subcutaneous dose; assay type: functional; settings: 20 mg/kg
# [10] = system: Mus musculus; experiment: Antimalarial effect against trophozoite-induced Plasmodium berghei in mice (Mus musculus) after subcutaneous administration dose of 80 mg/kg; 4 survived after 60 days of post infection; assay type: functional
# [11] = system: Plasmodium berghei; experiment: Antimalarial effect against trophozoite-induced Plasmodium berghei in mice (Mus musculus) at 80 mg/kg subcutaneous dose; assay type: functional
# [12] = system: Plasmodium berghei; experiment: Antimalarial effect against trophozoite-induced Plasmodium berghei in mice (Mus musculus) at 40 mg/kg subcutaneous dose; assay type: functional
# [13] = system: L1210; experiment: Molar concentration required to reduce the number of L1210 cells by 50% after incubation for 2 days (exp 2; assay type: functional; settings: Mus musculus, L1210, 48 h; read-out: ID50 (the source's name); summary of the method: as §1
# [14] = system: Mus musculus; experiment: Antimalarial effect against trophozoite-induced Plasmodium berghei in mice (Mus musculus) after subcutaneous administration dose of 2.5 mg/kg; assay type: functional
# [15] = system: Mus musculus; experiment: Antimalarial effect against trophozoite-induced Plasmodium berghei in mice (Mus musculus) after subcutaneous administration dose of 5 mg/kg; assay type: functional
# [16] = system: Mus musculus; experiment: Antimalarial effect against trophozoite-induced Plasmodium berghei in mice (Mus musculus) after subcutaneous administration dose of 160 mg/kg; 4 survived after 60 days of post infection; assay type: functional
# [17] = system: Plasmodium berghei; experiment: Antimalarial effect against trophozoite-induced Plasmodium berghei in mice (Mus musculus) at 5 mg/kg subcutaneous dose; assay type: functional
# [18] = system: Plasmodium berghei; experiment: Antimalarial effect against trophozoite-induced Plasmodium berghei in mice (Mus musculus) after subcutaneous dose of 10 mg/kg; assay type: functional; settings: 10 mg/kg
# [19] = system: Mus musculus; experiment: Antimalarial effect against trophozoite-induced Plasmodium berghei in mice (Mus musculus) after subcutaneous administration dose of 160 mg/kg; 3 survived after 60 days of postinfection; assay type: functional
# [20] = system: Mus musculus; experiment: Antimalarial effect against trophozoite-induced Plasmodium berghei in mice (Mus musculus) after subcutaneous administration dose of 20 mg/kg; 4 survived after 60 days of postinfection; assay type: functional
# [21] = system: Mus musculus; experiment: Antimalarial effect against trophozoite-induced Plasmodium berghei in mice (Mus musculus) after subcutaneous administration dose of 10 mg/kg; 1 survived after 60 days of post infection; assay type: functional
# [22] = system: Mus musculus; experiment: Antimalarial effect against trophozoite-induced Plasmodium berghei in mice (Mus musculus) after subcutaneous administration dose of 20 mg/kg; 3 survived after 60 days of post infection; assay type: functional
smiles,measurement,setting,value
CC(=O)O.Nc1nc(N)c2cc(CNc3cc(Cl)cc(Cl)c3)ccc2n1.O.O,SD90,[1],51 mg/kg/day
same,Delta MST,[2],13.7 days
same,Delta MST,[3],0.7 days
same,Delta MST,[4],0.3 days
same,Delta MST,[5],6.9 days and 4.7 days
same,Delta MST,[6],12.9 days and 6.9 days
same,Delta MST,[7],0.3 days
same,IC50,"[8]; Mus musculus, L1210, 48 h",0.12 µM
same,IC50,[8],0.074 µM
CC(=O)O.COc1cc(NCc2ccc3nc(N)nc(N)c3c2C)cc(OC)c1OC.O,SD90,[1],0.44 mg/kg/day
same,Delta MST,[9],12 days and 11.5 days and 7.1 days
same,Delta MST,[10],16.3 days and 14.7 days
same,Delta MST,[11],30.8 days
same,Delta MST,[12],14.7 days
same,IC50,"[8]; Mus musculus, L1210, 48 h",0.011 µM
same,IC50,[8],0.02 µM
CC(=O)O.Nc1nc(N)c2c(Cl)c(CNc3cccc(Br)c3)ccc2n1.O,IC50,[13],0.0022 µM
same,Delta MST,[14],1.5 days
same,Delta MST,[3]; 40 mg/kg,11.3 days and 11.5 days and 11.7 days
same,Delta MST,[4]; 10 mg/kg,7.3 days and 7.5 days and 4.7 days
same,Delta MST,[7]; 20 mg/kg,8.5 days and 8.3 days
same,IC50,"[8]; Mus musculus, L1210, 48 h",0.0021 µM
same,Delta MST,[15],4.7 days
CC(=O)O.Nc1nc(N)c2cc(CN(N=O)c3ccc(Cl)c(Cl)c3)ccc2n1.O,SD90,[1],0.25 mg/kg/day
same,Delta MST,[9],6.7 days and 6.8 days
same,Delta MST,[16],22.8 days
same,Delta MST,[11]; 80 mg/kg,12.3 days and 12 days
same,Delta MST,[12]; 40 mg/kg,9.9 days and 9.8 days
same,Delta MST,[17],2 days
same,Delta MST,[18],3.7 days and 4 days
same,Delta MST,[19],28.7 days
same,IC50,"[8]; Mus musculus, L1210, 48 h",0.04 µM
same,IC50,[8],0.07 µM
Cc1c(CN(N=O)c2ccc(Cl)c(Cl)c2)ccc2nc(N)nc(N)c12,SD90,[1],1.15 mg/kg/day
same,Delta MST,[14],4.1 days
same,Delta MST,[20],21.7 days and 24.9 days
same,Delta MST,[17]; 5 mg/kg,9.9 days and 10.5 days
same,Delta MST,[21],12 days and 11.9 days
same,IC50,"[8]; Mus musculus, L1210, 48 h",0.07 µM
same,IC50,[8],0.1 µM
Cc1c(CN(C=O)c2ccc(Cl)c(Cl)c2)ccc2nc(N)nc(N)c12,Delta MST,[9],9.9 days and 9.4 days
same,Delta MST,[22],9.9 days
same,Delta MST,[12],29.9 days
same,Delta MST,[17],5.3 days
same,Delta MST,[18],7.7 days and 5.3 days and 3.9 days
same,IC50,"[8]; Mus musculus, L1210, 48 h",0.021 µM
same,IC50,[8],0.026 µM
